PMC5974556 (ChemistryOpen, 2018)
Values after ≈ are worked out from the molar mass of the structure shown. Marks after values point to notes of the source that are not given here.

How the values were obtained:
[1] = Water solubility, shake flask method in 0.1 M phosphate buffer pH 6.8; assay type: physicochemical; settings: 37 °C, pH 6.8, aqueous buffer, thermodynamic from solid
Summary of the method: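 Excess solid added to 1 mL sodium phosphate buffer, pH 6.8. Two conditions: 90 min sonication at 37 °C, or 30 min sonication at 37 °C, 23 h shaking at 300 rpm, then 30 min sonication. Centrifuged 14000 rpm for 5 min, filtered (0.2 µm) at 37 °C and diluted in DMSO. Quantified by LC at maximum absorbance against standard curves; independent triplicates.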

[2] = Ferric reducing antioxidant power; settings: chemical antioxidant capacity, n=3
Summary of the method: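 FRAP reagent made from acetate buffer, TPTZ in ethanol and FeCl3·6H2O in dilute HCl, mixed 10:1:1, with TPTZ and iron solutions fresh daily. Sample mixed with reagent 1:9, absorbance read at 593 nm after 4 min. Values expressed as Trolox equivalents by linear regression on a Trolox standard curve; α-tocopherol positive control.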

[3] = tested on: Caco‐2 cells; assay: Mitochondria activity; assay type: cell-based; settings: Homo sapiens, Caco-2, 72 h, read-out: Caco‐2 IC50 MTT
Summary of the method: (§1)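 Cells kept in DMEM+glutamax with 1% NEAA, 1% P/S and 10% FBS at 37 °C, 10% CO2. Seeded 2×10^4 per well for 24 h, then exposed 72 h to test compound at various concentrations in serum-free medium, in triplicate. MTT (5 mg/mL in PBS) added for 2 h, formazan dissolved in DMSO, read at 570 nm. IC50 from % survival; doxorubicin control; MTT and SRB data pooled, mean ± SD, n≥6.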

[4] = tested on: Caco‐2 cells; assay: Protein content; assay type: cell-based; settings: Homo sapiens, Caco-2, 72 h, read-out: Caco‐2 IC50 SRB
Summary of the method: (§2)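 Seeded 2×10^4 cells per well for 24 h, then treated with or without test compound for three days, in triplicate. Fixed with 50% TCA for 1 h at 4 °C, washed and dried. Stained 30 min at 4 °C with 0.4% sulforhodamine B in 1% acetic acid, rinsed with 1% acetic acid. Dye redissolved in Tris buffer, absorbance read at 490 nm. Doxorubicin control; MTT and SRB data pooled, mean ± SD, n≥6.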

[5] = tested on: EA.hy926 cells; assay: Mitochondria activity; assay type: cell-based; settings: Homo sapiens, EA.hy 926, 72 h, read-out: EA.hy926 IC50 MTT
Summary of the method: as §1

[6] = tested on: EA.hy926 cells; assay: Protein content; assay type: cell-based; settings: Homo sapiens, EA.hy 926, 72 h, read-out: EA.hy926 IC50 SRB
Summary of the method: as §2

[7] = tested on: HT‐29 cells; assay: Mitochondria activity; assay type: cell-based; settings: Homo sapiens, HT-29, 72 h, read-out: HT‐29 IC50 MTT
Summary of the method: as §1

[8] = tested on: HT‐29 cells; assay: Protein content; assay type: cell-based; settings: Homo sapiens, HT-29, 72 h, read-out: HT‐29 IC50 SRB
Summary of the method: as §2

[9] = tested on: HepG2 cells; assay: Mitochondria activity; assay type: cell-based; settings: Homo sapiens, HepG2, 72 h, read-out: HepG2 IC50 MTT
Summary of the method: as §1

[10] = tested on: HepG2 cells; assay: Protein content; assay type: cell-based; settings: Homo sapiens, HepG2, 72 h, read-out: HepG2 IC50 SRB
Summary of the method: as §2

[11] = tested on: Caco‐2 cells; assay: Intracellular ROS; assay type: cell-based, human; settings: protein content normalization, mean±SD, n≥3
Summary of the method: (§3)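 Cells grown in DMEM+glutamax with 1% NEAA, 1% P/S and 10% FBS at 37 °C, 10% CO2. Seeded at 2×10^4 cells/well for 24 h, then confluent cells were exposed to test compound at 1 or 10 µM in serum-free medium, with NAC as control. Cells were washed, loaded with DCFH-DA for 30 min, then kept 1 h in phenol red-free DMEM. Fluorescence read at ex 485/em 535 nm, normalised to same-well SRB protein (490 nm) and given as % of untreated cells. Mean ± SD, n≥3; two-tailed t-test with unequal variances.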

[12] = tested on: EA.hy926 cells; assay: Intracellular ROS; assay type: cell-based; settings: Homo sapiens; for activity at 1 µM: EA.hy 926, read-out: Intracellular ROS, percentage compared to the untreated control cells (ROS/SRB), EA.hy926, 1 μM; for activity at 10 µM: EA.hy 926, read-out: Intracellular ROS, percentage compared to the untreated control cells (ROS/SRB), EA.hy926, 10 μM
Summary of the method: as §3

[13] = tested on: HT‐29 cells; assay: Intracellular ROS; assay type: cell-based; settings: Homo sapiens; for activity at 1 µM: HT-29, read-out: Intracellular ROS, percentage compared to the untreated control cells (ROS/SRB), HT‐29, 1 μM; for activity at 10 µM: HT-29, read-out: Intracellular ROS, percentage compared to the untreated control cells (ROS/SRB), HT‐29, 10 μM
Summary of the method: as §3

[14] = tested on: HepG2 cells; assay: Intracellular ROS; assay type: cell-based; settings: Homo sapiens; for activity at 1 µM: HepG2, read-out: Intracellular ROS, percentage compared to the untreated control cells (ROS/SRB), HepG2, 1 μM; for activity at 10 µM: HepG2, read-out: Intracellular ROS, percentage compared to the untreated control cells (ROS/SRB), HepG2, 10 μM
Summary of the method: as §3

[15] = DPPH radical‐scavenging activity assay; settings: result in words
Summary of the method: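 DPPH diluted to 200 µM in MeOH and mixed with an equal volume of test compound in MeOH at various concentrations. Incubated 30 min in the dark at 30 °C, absorbance read at 515 nm. % inhibition corrected for sample absorbance without DPPH. EC50 from fit to the linear part of the curve. Trolox reference; at least three independent experiments.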

Row | Compound | solubility at 90 min [1] [µM] | solubility at 24 h [1] [µM] | FRAP [2] [Trolox equiv per μM] | IC50 [3] [µM] | IC50 [4] [µM] | IC50 [5] [µM] | IC50 [6] [µM] | IC50 [7] [µM] | IC50 [8] [µM] | IC50 [9] [µM] | IC50 [10] [µM] | Intracellular ROS, percentage compared to the untreated control cells (ROS/SRB), Caco‐2, 1 μM [11] | activity at 1 µM [12] [%] | activity at 10 µM [12] [%] | activity at 1 µM [13] [%] | activity at 10 µM [13] [%] | activity at 1 µM [14] [%] | activity at 10 µM [14] [%] | DPPH radical‐scavenging activity [15] | Intracellular ROS, percentage compared to the untreated control cells (ROS/SRB), Caco‐2, 10 μM [11]
1 | O=C1C=C(/C=C/c2cccnc2)N(CCCO)C(c2cccnc2)C1 (centres unmarked) [6 f, (E)‐1‐(3‐Hydroxypropyl)‐2‐(pyridin‐3‐yl)‐6‐[2‐(pyridin‐3‐yl)vinyl]‐2,3‐dihydropyridin‐4(1H)‐one] | 2460 ± 57.2 (≈ 826 µg/mL) | 5000 ± 137 (≈ 1680 µg/mL) | 0.00 | > 75 | > 75 | > 75 | > 75 | > 75 | > 75 | > 75 | > 75 | 100.5±2.4% | 101 ± 1.3 | 106 ± 9.9 | 111 ± 8.1 | 106 ± 4.1 | 88.8 ± 10.4 | 106 ± 13.1 | – | –
2 | O=C(/C=C(O)/C=C/c1cccnc1)/C=C/c1cccnc1 [compound 2, (1E,4Z,6E)‐5‐Hydroxy‐1,7‐di(pyridin‐3‐yl)hepta‐1,4,6‐trien‐3‐one] | 12.4 ± 0.2 (≈ 3.45 µg/mL) | 9.2 ± 0.1 (≈ 2.56 µg/mL) | 0.03 | 6.9 ± 2.5 | 7.3 ± 3.1 | 7.9 ± 1.9 | 11.2 ± 2.8 | 8.2 ± 0.8 | 6.1 ± 3.4 | 8.3 ± 0.7 | 10 ± 1.6 | 104.8±15.1% | 112 ± 1.6 | 116 ± 3.3 | 94 ± 4 | 127 ± 7.9 | 99 ± 4.6 | 90.4 ± 11.9 | no activity | 142.7±11.9^[b] %
3 | O=C(/C=C(O)/C=C/c1c[nH]c2ccccc12)/C=C/c1c[nH]c2ccccc12 [compound 3, (1E,4Z,6E)‐5‐Hydroxy‐1,7‐di(1H‐indol‐3‐yl)hepta‐1,4,6‐trien‐3‐one] | 19 ± 0.2 (≈ 6.73 µg/mL) | 11.1 ± 0.1 (≈ 3.93 µg/mL) | 0.27 | 3.3 ± 0.3 | 2.1 ± 0.6 | 11.7 ± 4.6 | 15.2 ± 5.9 | 11.5 ± 6.7 | 15.3 ± 6.6 | 10 ± 1.7 | 10.4 ± 1.5 | 95.7±7.3% | 111 ± 7.5 | 218 ± 20.3 | 141 ± 21.3 | 125 ± 12 | 129 ± 8 | 382 ± 34 | – | 110.3±6.5^[b] %
4 | O=C(/C=C(O)/C=C/c1ccc[nH]1)/C=C/c1ccc[nH]1 [compound 4, (1E,4Z,6E)‐5‐Hydroxy‐1,7‐di(1H‐pyrrol‐2‐yl)hepta‐1,4,6‐trien‐3‐one] | 84.8 ± 2.8 (≈ 21.6 µg/mL) | 74.2 ± 1.3 (≈ 18.9 µg/mL) | 0.79 | 7.5 ± 1.6 | 9.7 ± 0.6 | 8.3 ± 0.9 | 9 ± 2.2 | 8.9 ± 0.5 | 9.6 ± 0.5 | 8.2 ± 0.9 | 9.8 ± 1.5 | 110.2±9.5^[b] % | 295 ± 38.5 | 165 ± 18.9 | 105 ± 6.3 | 121 ± 8.7 | 75.6 ± 14.6 | 121 ± 26.1 | – | 124.3±8.7^[c] %
5 | COc1cc(/C=C/C(=O)CC(=O)/C=C/c2ccc(O)c(OC)c2)ccc1O [curcumin, reference compound] | 2.9 ± 0.3 (≈ 1.07 µg/mL) | 2.6 (≈ 0.958 µg/mL) | 1.11 | 28 ± 6.4 | 33.1 ± 4.5 | 20 ± 5.9 | 34.7 ± 10.5 | 23.4 ± 5.1 | 20.3 ± 1.1 | 20.3 ± 4.1 | 21.3 ± 4 | 96.7±5.8% | 99.9 ± 6.4 | 104 ± 7.6 | 92.8 ± 5.8 | 90.2 ± 6.1 | 95.9 ± 13.8 | 84.2 ± 8.1 | – | 95.8±2.5%
